Experimental data published in ChEMBL document CHEMBL1136723, “A novel atypical retinoid endowed with proapoptotic and antitumor activity” (J Med Chem, 2003).

What was measured:
[1] = tested on: SAOS-2; test: Antiproliferative effect of compound on SAOS cell line; type: functional, cell-based; conditions: Homo sapiens
Procedure, shortened: (§1)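 Human tumor cell lines exposed to drug for 72 h. Growth was measured by cell counting. IC50, the concentration giving 50% inhibition of cell growth, was read from dose–response curves.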

[2] = tested on: IGROV-1; test: (§2) Apoptosis was determined my morphological analysis of propidium-iodide-stained cells following 24 hr exposure to IC80 (0.5 uM), value expressed as percentage of apoptotic cells versus total cell number; type: functional, Homo sapiens
[3] = tested on: DU-145; test: as §2; type: functional, Homo sapiens
[4] = tested on: LNCaP; test: Antiproliferative effect of compound on LNcaP cell line expressing wild-type p53; type: functional, cell-based; conditions: Homo sapiens; procedure, shortened: as §1
[5] = tested on: IGROV-1; test: (§3) Apoptosis was determined my morphological analysis of propidium-iodide-stained cells following 48 hr exposure to IC80 (0.5 uM), value expressed as percentage of apoptotic cells versus total cell number; type: functional, Homo sapiens
[6] = tested on: DU-145; test: as §3; type: functional, Homo sapiens
[7] = tested on: A2780; test: Antiproliferative effect of compound on A2780/DX cell line; type: functional, cell-based; conditions: Homo sapiens; procedure, shortened: as §1
[8] = tested on: GBM; test: Antiproliferative effect of compound on GBM cell line expressing mutant p53; type: functional, cell-based; conditions: Homo sapiens; procedure, shortened: as §1
[9] = tested on: IGROV-1; test: Antiproliferative effect of compound on IGROV-1 cell line expressing wild-type p53; type: functional, cell-based; conditions: Homo sapiens; procedure, shortened: as §1
[10] = tested on: A-431; test: Antiproliferative effect of compound on A431 cell line expressing mutant p53; type: functional, cell-based; conditions: Homo sapiens; procedure, shortened: as §1
[11] = tested on: DU-145; test: Antiproliferative effect of compound on DU145 cell line expressing mutant p53; type: functional, cell-based; conditions: Homo sapiens; procedure, shortened: as §1
[12] = tested on: U2OS; test: Antiproliferative effect of compound on U2OS cell line expressing wild-type p53; type: functional, cell-based; conditions: Homo sapiens; procedure, shortened: as §1
[13] = tested on: PC-3; test: Antiproliferative effect of compound on PC3 cell line; type: functional, cell-based; conditions: Homo sapiens; procedure, shortened: as §1
[14] = tested on: NCI-H460; test: Antiproliferative effect of compound on H460 cell line expressing wild-type p53; type: functional, cell-based; conditions: Homo sapiens; procedure, shortened: as §1
[15] = tested on: LoVo; test: Antiproliferative effect of compound on LoVo cell line expressing wild-type p53; type: functional, cell-based; conditions: Homo sapiens; procedure, shortened: as §1
[16] = tested on: IGROV-1; test: (§4) Apoptosis was determined my morphological analysis of propidium-iodide-stained cells following 72 hr exposure to IC80 (0.5 uM), value expressed as percentage of apoptotic cells versus total cell number; type: functional, Homo sapiens
[17] = tested on: DU-145; test: as §4; type: functional, Homo sapiens
[18] = tested on: Me665/2/21; test: Antiproliferative effect of compound on Me665/2/21 cell line expressing mutant p53; type: functional, cell-based; conditions: Homo sapiens; procedure, shortened: as §1
[19] = tested on: HCT-116; test: Antiproliferative effect of compound on HCT116 cell line expressing wild-type p53; type: functional, cell-based; conditions: Homo sapiens; procedure, shortened: as §1

O=C(O)/C=C/c1ccc(-c2ccc(O)c(C34CC5CC(CC(C5)C3)C4)c2)cc1 [ADAROTENE]
IC50 [1]: 0.25 µM | Apoptosis [2]: 42% | Apoptosis [3]: 24% | IC50 [4]: 0.12 µM | Apoptosis [5]: 46% | Apoptosis [6]: 44% | IC50 [7]: 0.1 µM | IC50 [8]: 0.18 µM | IC50 [9]: 0.23 µM | IC50 [10]: 0.25 µM | IC50 [11]: 0.1 µM | IC50 [12]: 0.26 µM | IC50 [13]: 0.21 µM | IC50 [14]: 0.19 µM | IC50 [15]: 0.15 µM | Apoptosis [16]: 44% | Apoptosis [17]: 50% | IC50 [18]: 0.25 µM | IC50 [19]: 0.32 µM

O=C(O)c1ccc2cc(-c3ccc(O)c(C45CC6CC(CC(C6)C4)C5)c3)ccc2c1 [O-DEMETHYLATED ADAPALENE]
IC50 [1]: 0.67 µM | Apoptosis [2]: 22% | Apoptosis [3]: 16% | IC50 [4]: 0.32 µM | Apoptosis [5]: 15% | Apoptosis [6]: 33% | IC50 [8]: 0.55 µM | IC50 [9]: 0.35 µM | IC50 [10]: 0.51 µM | IC50 [11]: 0.28 µM | IC50 [12]: 0.44 µM | IC50 [13]: 0.43 µM | IC50 [14]: 0.43 µM | IC50 [15]: 0.49 µM | Apoptosis [16]: 38% | Apoptosis [17]: 30% | IC50 [18]: 0.42 µM | IC50 [19]: 0.68 µM
